Rows were chosen to be rich in hits. Some 1.6% of all compounds tested hit in one or more screens of this group.
NR1D1 modulator = Rev-erb alpha (human) modulation; P20393; Rev-erbα–FITC-DNA binding, fluorescence polarization, 90 min; activity, % at 10 µM; actives 0.79% (n = 370,000); AID 1259318;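 active = activity above about 14%, limit read from the data; passing the limit was not always enough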;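 also: 0% = DMSO wells with 35 nM protein and 100% = DMSO wells with 750 nM protein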
Target sequence (P20393 whole entry, looked up): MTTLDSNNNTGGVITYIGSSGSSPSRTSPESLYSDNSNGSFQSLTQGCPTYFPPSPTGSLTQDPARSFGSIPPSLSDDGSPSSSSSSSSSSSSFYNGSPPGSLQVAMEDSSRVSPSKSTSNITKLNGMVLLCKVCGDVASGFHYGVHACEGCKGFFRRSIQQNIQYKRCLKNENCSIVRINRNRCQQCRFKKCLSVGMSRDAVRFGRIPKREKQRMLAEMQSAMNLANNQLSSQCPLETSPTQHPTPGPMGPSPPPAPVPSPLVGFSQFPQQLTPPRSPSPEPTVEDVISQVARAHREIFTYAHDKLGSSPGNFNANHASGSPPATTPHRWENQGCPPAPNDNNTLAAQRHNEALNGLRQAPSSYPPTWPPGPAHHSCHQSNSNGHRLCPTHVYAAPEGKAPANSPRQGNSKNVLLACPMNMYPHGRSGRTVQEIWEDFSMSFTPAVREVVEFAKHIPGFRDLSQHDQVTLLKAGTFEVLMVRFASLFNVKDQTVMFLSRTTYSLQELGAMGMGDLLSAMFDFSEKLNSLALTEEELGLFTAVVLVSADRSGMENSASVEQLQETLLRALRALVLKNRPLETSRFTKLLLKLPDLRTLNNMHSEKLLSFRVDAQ
NR2E3 ag-1 = NR2E3 (human) agonism. inhibition of corepressor binding, % at 4.78 µM. AID 2300. GST-NR2E3/biotin-RetCOR TR-FRET, 1536-well. actives 0.12% (n = 320,000). Q9Y5X4;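 active = percent inhibition above the cutoff of mean plus 3 SD of all tested compounds, set per screening campaign, cut at about 20% in these data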;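 also: 0% = DMSO wells and 100% = biotin wells as full block of FRET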
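Assay system: NR2E3–RetCOR corepressor complex. Quantity: 1.35 nM GST-NR2E3. Buffer or medium: pH 7.5 Tris-based buffer. Reagent: biotinylated RetCOR corepressor at 7 nM final. Schedule: 5 h at 4 °C. Detection: TR-FRET, emission read at 617 and 671 nm. Replicates: one well per compound, singlicate testing.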
PG9 Ab binder = binds the HIV-1 gp120 antibody PG9; TR-FRET gp120-PG9 antibody binding; inhibition, % at 6.7 µM; actives 0.43% (n = 360,000); AID 624416; in the data active = inhibition above about 8.5%
NR2E3 ag-2 = agonists of human NR2E3 nuclear receptor; AID 602229; Q9Y5X4; inhibition of corepressor binding, % at 3.98 µM; actives 0.35% (n = 360,000); CHO-S Gal4-NCOR/VP16-NR2E3 two-hybrid, luciferase;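 active = inhibition above the mean of all tested compounds plus 3 SD, cut at about 70% in these data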;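 also: 0% = DMSO with NR2E3 transfected cells and 100% = cells lacking NR2E3 construct; higher means lower luciferase signal from less NR2E3 corepressor binding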
VLA-4 inh = inhibition in a human VLA-4 binding assay. P13612. VLA-4 expressing cells, ligand binding flow cytometry. inhibition, % (about 7 µM as worked out from the volumes in the protocol). actives 0.2% (n = 330,000); in the data active = inhibition above about 50%
Rev-erbA confirm = confirmation of modulators of human Rev-erb alpha DNA binding; shares compounds with NR1D1 modulator; Rev-erb alpha FITC-DNA binding, fluorescence polarization, 90 min; activation, % at 25 µM; actives 61% (n = 3,000); AID 1259319;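 active = activation at or above a set limit, or at least 3 SD above the negative control mean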;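 also: 0% = 35 nM protein with DMSO and 100% = 750 nM protein high control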
RORg counter = RORgamma DNA-binding activity, dose-response counter-screen; shares compounds with NR1D1 modulator; AID 1259320; IC50, µM; actives 8% (n = 910); purified RORgamma protein-FITC-DNA binding, fluorescence polarization;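 active = Compounds whose fitted half-maximal concentration for disrupting protein-DNA binding is below 10 micromolar; the record names Rev-erb in its text, so the target is in doubt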
Active calls of the source: *; · = no result given.

SMILES | NR1D1 modulator | NR2E3 ag-1 | PG9 Ab binder | NR2E3 ag-2 | VLA-4 inh | Rev-erbA confirm | others
CC(=O)c1c2c3c(cccc3n(C)c1=O)C(=O)c1ccccc1-2 | · | 0 | · | · | 4 | ·
Cc1nc(SCC(=O)Nc2ccccc2C(F)(F)F)c(C#N)c(C)c1CC(=O)c1ccc(Br)cc1 | 43* | 5 | 1 | · | -3 | 7
CC(=O)c1c(C)oc2c1C(=O)c1ccccc1C2=O | 0 | -3 | -3 | -22 | 12 | ·
CC(Sc1nn(-c2ccc(F)cc2)c(=S)s1)C(=O)c1c(N)n(C)c(=O)n(C)c1=O (stereo not drawn) | 22* | -3 | 2 | -20 | -5 | 24*
COCCNC(=S)N(C)[C@H]1C[C@H]2c3[nH]c4cccc(-c5ccccc5)c4c3CCN2C(=O)[C@H]1[C@H](C)O | -1 | · | 1 | · | · | ·
CC(C)C(=O)Nc1ncc(Cc2ccccc2Cl)s1 | -2 | 2 | -1 | -52 | -7 | ·
CSc1nc2cc(C)nn2c(-c2ccccc2)c1C#N | 26* | 5 | -1 | -27 | 4 | 10
COc1cnc(-c2ccccn2)nc1Oc1ccc(F)cc1F | 4 | 4 | -2 | 44 | 3 | ·
O=C(c1cc(-c2cccc(Cl)c2)nc2ccccc12)N1CCN(c2ccccn2)CC1 | 0 | -1 | -1 | -25 | 5 | ·
Fc1ccccc1Oc1nc(-c2ccncc2)nc2ccccc12 | 33* | 0 | 0 | -6 | 26 | 15
O=C(NCCC(c1ccccc1)c1ccccc1)c1cnc2sccn2c1=O | 26* | 0 | 4 | -16 | 2 | 17
Cc1cc(NC(=O)c2ccc(S(=O)(=O)N3CCCC3)cc2)nc2c1c(=O)oc1ccccc12 | 36* | · | -1 | -25 | · | 8
CC(c1ccc(Cl)cc1)N(CCN(C)C)c1ccccn1 (stereo not drawn) | 4 | · | -1 | · | · | ·
COCCSc1nnc(NC(=O)C2CC(=O)N(CCc3ccc(F)cc3)C2)s1 (stereo not drawn) | 1 | 0 | 1 | -24 | 12 | ·
COC(=O)c1cc(-c2ccc(-c3ccccc3)c(F)c2)c(=O)n2c1CCC2 | 8 | · | · | · | · | ·
CCN(C(=O)CSc1nc(C)nc2sc(C)c(C)c12)c1ccc(F)cc1 | 24* | -1 | 2 | -10 | -7 | 9
CCOC(=O)COc1ccc(C(C)c2ccc(NC(=O)OC(C)(C)C)cc2)cc1 (stereo not drawn) | -1 | · | · | · | · | ·
COc1ccc(/C=C2\CC3(OC(=O)c4ccc(F)cc4)CCCN2C3)cc1 (stereo not drawn) | -1 | · | · | · | · | ·
CC(C)c1ccc(NC(=O)CSc2nc(-c3ccccc3F)nc3nc[nH]c23)cc1 | 34* | -1 | -2 | -1 | -2 | 18*
Cc1cccc(NC(=O)Cn2cc(C(=O)C3CC3)c3ccccc32)c1 | 6 | 1 | 1 | 0 | 1 | ·
COc1ccc(-c2oc3ccc(-c4cc(OC)c(OC)c(OC)c4)cc3c2C(=O)c2ccc(OC)nc2)cc1 | 22* | 0 | 1 | 10 | 14 | 3
CCn1cc(C(=O)NCCc2ccccc2C)c(=O)c2ccc(C)nc21 | 44* | · | -2 | -24 | 0 | 52* | RORg counter=3.8*
O=C(c1ccc(Br)o1)N1N=C(c2ccc(Cl)cc2)CC1c1ccco1 (stereo not drawn) | 24* | 1 | 0 | -21 | -5 | 5
CC(=O)N1N=C(c2ccc(Cl)cc2)CC1c1ccco1 (stereo not drawn) | -3 | 0 | -1 | -13 | 23 | ·
Cc1c(NC(=O)C2CCCN(S(=O)(=O)c3ccc(Br)s3)C2)c(=O)n(-c2ccccc2)n1C (stereo not drawn) | 0 | · | · | · | · | ·
SMILES | NR1D1 modulator | NR2E3 ag-1 | PG9 Ab binder | NR2E3 ag-2 | VLA-4 inh | Rev-erbA confirm | others
CC1(C)CC2CC(C)(CN2C(=O)c2cc(-c3ccccc3)on2)C1 (stereo not drawn) | 29* | 1 | -1 | -43 | 0 | -3
CC(=O)c1sc(NC(=O)COc2ccc(Cl)cc2C)nc1C | 84* | 2 | 3 | -8 | 0 | 25*
c1ccc(CN=C2CCCc3ccccc3N2)cc1 | 2 | · | -2 | -1 | · | ·
Cc1ccc2c(c1)S(=O)(=O)c1ccc3ccccc3c1N2 | 32* | · | -3 | -22 | · | 15*
O=C(O)c1cccc(-c2ccc(/C=N/Nc3ccc([N+](=O)[O-])cc3)o2)c1 | 5 | 0 | -3 | -45 | -64 | ·
O=C(Nc1ccc(C(F)(F)F)cc1)c1cc(-c2cccnc2)nc2ccc(Br)cc12 | 34* | 8 | 0 | 20 | 11 | 22*
COc1ccc(-c2ccc(-c3noc(-c4cccc(OC)c4)n3)c(OC)n2)cc1 | 52* | 0 | -1 | -3 | -13 | 0
Cc1nc2ccc(S(=O)(=O)NCC(=O)N(C)Cc3ccccc3F)cc2s1 | -7 | · | · | · | · | ·
O=C(c1ccc2ccccc2n1)N1CCN(c2ccccc2)CC1 | 5 | -1 | 2 | -8 | 13 | ·
O=[N+]([O-])c1cc(/C=N\O)ccc1Oc1ccc(F)cc1 | -7 | 4 | 0 | -33 | -2 | ·
CC(C)CN(C(=O)CC1OC(=O)c2ccccc21)c1c(N)n(Cc2ccccc2)c(=O)[nH]c1=O (stereo not drawn) | 12 | 1 | -1 | 7 | -5 | ·
CCOC(=O)CSC1=C(C#N)C(c2ccc(Cl)cc2)CC(=O)N1 (stereo not drawn) | -10 | -2 | -1 | -14 | 48 | ·
COc1ccc2c(c1)-c1c(ssc1=S)C(C)(C)N2C(=O)CSC1=NCCS1 | 21* | -2 | 0 | 10 | -9 | 30*
O=C1NC(=S)NC1=Cc1ccc(Cl)cc1Cl | 2 | · | -2 | 7 | · | ·
O=c1[nH]c(SCCOc2cccc3ccccc23)nc2ccccc12 | -1 | -1 | -12 | -6 | 4 | ·
O=C(CN1CCc2onc(-c3ccc(-n4cc(C5=CCCCC5)nn4)cc3)c2C1=O)N1CCOCC1 | 4 | · | · | · | · | ·
Cc1ccc(-c2nnn3c2nc(NC(C)C)c2ccccc23)cc1 | 48* | 2 | 1 | -38 | 2 | 24*
CC1CCCN(S(=O)(=O)c2ccc(C(=O)Nc3ccccc3-c3nc4ccccc4[nH]3)cc2)C1 (stereo not drawn) | 39* | 3 | 1 | 15 | 20 | 2
Cn1c(=O)c(Nc2ccc(O)cc2)c2c3c(cccc31)C(=O)c1ccccc1-2 | 175* | 1 | -1 | 21 | -3 | 157* | RORg counter=>40
COc1ccc2cc(C(=O)Nc3ccc(S(N)(=O)=O)cc3)sc(=O)c2c1OC | 26* | -31 | 1 | 7 | -14 | 37* | RORg counter=>40
CCCn1c(N)c(C(=O)CSc2nc3ccccc3c(=O)n2Cc2ccccc2)c(=O)[nH]c1=O | 74* | 0 | 1 | -3 | 9 | 61*
COc1ccc2[nH]cc(C(C)c3c[nH]c4ccccc34)c2c1 (stereo not drawn) | -2 | · | · | · | · | ·

Source: PubChem BioAssay
